Data as given in ChEMBL document CHEMBL3994650, “New 1,4-dihydro[1,8]naphthyridine derivatives as DNA gyrase inhibitors” (Bioorg Med Chem Lett, 2017).
≈ marks a conversion by molar mass, not a printed value. Calls of active or inactive are those of the source. The rule behind the calls is not given here.

What was measured:
[1] = Selectivity index, ratio of IC50 for mouse NIH/3T3 cells to MIC90 for Klebsiella pneumoniae ATCC 700603; type: toxicity; conditions: read-out: Selectivity Index
[2] = Selectivity index, ratio of IC50 for mouse NIH/3T3 cells to MIC90 for Listeria monocytogenes ATCC 7644; type: toxicity; conditions: read-out: Selectivity Index
Salmonella typhimurium [3] = experiment: Mutagenicity in Salmonella typhimurium TA98 assessed as increase in revertant colonies at 0.156 mg/ml in presence of Sprague-Dawley rat liver S9 fraction by Ames test relative to basal level; type: toxicity; conditions: salmonella enterica subsp. enterica serovar typhimurium
Summary of the method: (§1)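 Ames microplate format assay with strains TA98 and TA100, run with and without S9. Positive wells were counted per condition. The run was valid if positive controls gave more than 25 positive wells and negative controls fewer than 8.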

Salmonella typhimurium [4] = experiment: Mutagenicity in Salmonella typhimurium TA100 assessed as increase in revertant colonies at 0.156 mg/ml in presence of Sprague-Dawley rat liver S9 fraction by Ames test relative to basal level; type: toxicity; conditions: salmonella enterica subsp. enterica serovar typhimurium; summary of the method: as §1
Staphylococcus aureus [5] = experiment: Antibacterial activity against Staphylococcus aureus ATCC 25923 incubated after 24 hrs by resazurin dye based broth microdilution assay; type: functional; conditions: ATCC 25923, 24 h
Escherichia coli [6] = experiment: Antibacterial activity against Escherichia coli ATCC 35218 incubated after 24 hrs by resazurin dye based broth microdilution assay; type: functional; conditions: ATCC 35218, 24 h
Escherichia coli [7] = experiment: Antibacterial activity against Escherichia coli ATCC 25922 incubated after 24 hrs by resazurin dye based broth microdilution assay; type: functional; conditions: ATCC 25922, 24 h
Klebsiella pneumoniae = experiment: Antibacterial activity against Klebsiella pneumoniae ATCC 700603 incubated after 24 hrs by resazurin dye based broth microdilution assay; type: functional; conditions: Klebsiella pneumoniae, 700603, 24 h
Enterococcus faecalis [8] = experiment: Antibacterial activity against Enterococcus faecalis ATCC 29212 incubated after 24 hrs by resazurin dye based broth microdilution assay; type: functional; conditions: ATCC 29212, 24 h
Enterococcus faecalis [9] = experiment: Antibacterial activity against Enterococcus faecalis ATCC 51299 incubated after 24 hrs by resazurin dye based broth microdilution assay; type: functional; conditions: ATCC 51299, 24 h
Listeria monocytogenes = experiment: Antibacterial activity against Listeria monocytogenes ATCC 7644 incubated after 24 hrs by resazurin dye based broth microdilution assay; type: functional; conditions: ATCC 7644, 24 h
Pseudomonas aeruginosa = experiment: Antibacterial activity against Pseudomonas aeruginosa ATCC 27853 incubated after 24 hrs by resazurin dye based broth microdilution assay; type: functional; conditions: ATCC 27853, 24 h
Staphylococcus aureus [10] = experiment: Antibacterial activity against Staphylococcus aureus ATCC 25923 assessed as decrease in ATP level at […] ug/ml after 24 hrs by BacTiter-Glo reagent based bioluminescence assay; type: functional
[11] = test system: Escherichia coli ATCC 25922; experiment: Inhibition of Escherichia coli DNA gyrase assessed as inhibition of enzyme-mediated supercoiling of relaxed pHOT1 DNA substrate after 30 mins by gel electrophoresis method
Summary of the method: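 E. coli DNA gyrase (1 U) was incubated with relaxed pHOT1 DNA substrate (0.25 µg) for 30 min at 37 °C. Compounds were tested at 15.6, 7.8, 3.9 and 1.95 µg/L. Controls were supercoiled DNA, relaxed DNA, relaxed DNA plus gyrase, and 1% DMSO. Supercoiling was read by agarose gel electrophoresis.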

NIH3T3 = experiment: Cytotoxicity against mouse NIH/3T3 cells assessed as reduction in cell proliferation after 24 hrs by MTT assay; type: cell-based; conditions: NIH3T3, 24 h
[12] = Selectivity index, ratio of IC50 for mouse NIH/3T3 cells to MIC90 for Pseudomonas aeruginosa ATCC 27853; type: toxicity; conditions: read-out: Selectivity Index
Salmonella typhimurium [13] = experiment: Mutagenicity in Salmonella typhimurium TA98 assessed as increase in revertant colonies at 0.3125 mg/ml in presence of Sprague-Dawley rat liver S9 fraction by Ames test relative to basal level; type: toxicity; conditions: salmonella enterica subsp. enterica serovar typhimurium; summary of the method: as §1
Salmonella typhimurium [14] = experiment: Mutagenicity in Salmonella typhimurium TA98 assessed as increase in revertant colonies at 0.625 mg/ml in presence of Sprague-Dawley rat liver S9 fraction by Ames test relative to basal level; type: toxicity; conditions: salmonella enterica subsp. enterica serovar typhimurium; summary of the method: as §1
Salmonella typhimurium [15] = experiment: Mutagenicity in Salmonella typhimurium TA98 assessed as increase in revertant colonies at 1.25 mg/ml in presence of Sprague-Dawley rat liver S9 fraction by Ames test relative to basal level; type: toxicity; conditions: salmonella enterica subsp. enterica serovar typhimurium; summary of the method: as §1
Salmonella typhimurium [16] = experiment: Mutagenicity in Salmonella typhimurium TA98 assessed as increase in revertant colonies at 2.5 mg/ml in presence of Sprague-Dawley rat liver S9 fraction by Ames test relative to basal level; type: toxicity; conditions: salmonella enterica subsp. enterica serovar typhimurium; summary of the method: as §1
Salmonella typhimurium [17] = experiment: Mutagenicity in Salmonella typhimurium TA98 assessed as increase in revertant colonies at 5 mg/ml in presence of Sprague-Dawley rat liver S9 fraction by Ames test relative to basal level; type: toxicity; conditions: salmonella enterica subsp. enterica serovar typhimurium; summary of the method: as §1
Salmonella typhimurium [18] = experiment: Mutagenicity in Salmonella typhimurium TA98 assessed as increase in revertant colonies at 0.156 mg/ml in absence of Sprague-Dawley rat liver S9 fraction by Ames test relative to basal level; type: toxicity; conditions: salmonella enterica subsp. enterica serovar typhimurium; summary of the method: as §1
Salmonella typhimurium [19] = experiment: Mutagenicity in Salmonella typhimurium TA98 assessed as increase in revertant colonies at 0.3125 mg/ml in absence of Sprague-Dawley rat liver S9 fraction by Ames test relative to basal level; type: toxicity; conditions: salmonella enterica subsp. enterica serovar typhimurium; summary of the method: as §1
Salmonella typhimurium [20] = experiment: Mutagenicity in Salmonella typhimurium TA98 assessed as increase in revertant colonies at 0.625 mg/ml in absence of Sprague-Dawley rat liver S9 fraction by Ames test relative to basal level; type: toxicity; conditions: salmonella enterica subsp. enterica serovar typhimurium; summary of the method: as §1
Salmonella typhimurium [21] = experiment: Mutagenicity in Salmonella typhimurium TA98 assessed as increase in revertant colonies at 1.25 mg/ml in absence of Sprague-Dawley rat liver S9 fraction by Ames test relative to basal level; type: toxicity; conditions: salmonella enterica subsp. enterica serovar typhimurium; summary of the method: as §1
Salmonella typhimurium [22] = experiment: Mutagenicity in Salmonella typhimurium TA98 assessed as increase in revertant colonies at 2.5 mg/ml in absence of Sprague-Dawley rat liver S9 fraction by Ames test relative to basal level; type: toxicity; conditions: salmonella enterica subsp. enterica serovar typhimurium; summary of the method: as §1
Salmonella typhimurium [23] = experiment: Mutagenicity in Salmonella typhimurium TA98 assessed as increase in revertant colonies at 5 mg/ml in absence of Sprague-Dawley rat liver S9 fraction by Ames test relative to basal level; type: toxicity; conditions: salmonella enterica subsp. enterica serovar typhimurium; summary of the method: as §1
Salmonella typhimurium [24] = experiment: Mutagenicity in Salmonella typhimurium TA100 assessed as increase in revertant colonies at 0.3125 mg/ml in presence of Sprague-Dawley rat liver S9 fraction by Ames test relative to basal level; type: toxicity; conditions: salmonella enterica subsp. enterica serovar typhimurium; summary of the method: as §1
Salmonella typhimurium [25] = experiment: Mutagenicity in Salmonella typhimurium TA100 assessed as increase in revertant colonies at 0.625 mg/ml in presence of Sprague-Dawley rat liver S9 fraction by Ames test relative to basal level; type: toxicity; conditions: salmonella enterica subsp. enterica serovar typhimurium; summary of the method: as §1
Salmonella typhimurium [26] = experiment: Mutagenicity in Salmonella typhimurium TA100 assessed as increase in revertant colonies at 1.25 mg/ml in presence of Sprague-Dawley rat liver S9 fraction by Ames test relative to basal level; type: toxicity; conditions: salmonella enterica subsp. enterica serovar typhimurium; summary of the method: as §1
Salmonella typhimurium [27] = experiment: Mutagenicity in Salmonella typhimurium TA100 assessed as increase in revertant colonies at 2.5 mg/ml in presence of Sprague-Dawley rat liver S9 fraction by Ames test relative to basal level; type: toxicity; conditions: salmonella enterica subsp. enterica serovar typhimurium; summary of the method: as §1
Salmonella typhimurium [28] = experiment: Mutagenicity in Salmonella typhimurium TA100 assessed as increase in revertant colonies at 5 mg/ml in presence of Sprague-Dawley rat liver S9 fraction by Ames test relative to basal level; type: toxicity; conditions: salmonella enterica subsp. enterica serovar typhimurium; summary of the method: as §1
Salmonella typhimurium [29] = experiment: Mutagenicity in Salmonella typhimurium TA100 assessed as increase in revertant colonies at 0.156 mg/ml in absence of Sprague-Dawley rat liver S9 fraction by Ames test relative to basal level; type: toxicity; conditions: salmonella enterica subsp. enterica serovar typhimurium; summary of the method: as §1
Salmonella typhimurium [30] = experiment: Mutagenicity in Salmonella typhimurium TA100 assessed as increase in revertant colonies at 0.3125 mg/ml in absence of Sprague-Dawley rat liver S9 fraction by Ames test relative to basal level; type: toxicity; conditions: salmonella enterica subsp. enterica serovar typhimurium; summary of the method: as §1
Salmonella typhimurium [31] = experiment: Mutagenicity in Salmonella typhimurium TA100 assessed as increase in revertant colonies at 0.625 mg/ml in absence of Sprague-Dawley rat liver S9 fraction by Ames test relative to basal level; type: toxicity; conditions: salmonella enterica subsp. enterica serovar typhimurium; summary of the method: as §1
Salmonella typhimurium [32] = experiment: Mutagenicity in Salmonella typhimurium TA100 assessed as increase in revertant colonies at 1.25 mg/ml in absence of Sprague-Dawley rat liver S9 fraction by Ames test relative to basal level; type: toxicity; conditions: salmonella enterica subsp. enterica serovar typhimurium; summary of the method: as §1
Salmonella typhimurium [33] = experiment: Mutagenicity in Salmonella typhimurium TA100 assessed as increase in revertant colonies at 2.5 mg/ml in absence of Sprague-Dawley rat liver S9 fraction by Ames test relative to basal level; type: toxicity; conditions: salmonella enterica subsp. enterica serovar typhimurium; summary of the method: as §1
Salmonella typhimurium [34] = experiment: Mutagenicity in Salmonella typhimurium TA100 assessed as increase in revertant colonies at 5 mg/ml in absence of Sprague-Dawley rat liver S9 fraction by Ames test relative to basal level; type: toxicity; conditions: salmonella enterica subsp. enterica serovar typhimurium; summary of the method: as §1

MIC90 (Staphylococcus aureus [5]): 1.95 mg/L (≈ 3.98 µM)
MIC90 (Escherichia coli [6]): 1.95 mg/L (≈ 3.98 µM)
MIC90 (Escherichia coli [7]): 1.95 mg/L (≈ 3.98 µM)
MIC90 (Klebsiella pneumoniae): 7.8 mg/L (≈ 15.9 µM)
MIC90 (Enterococcus faecalis [8]): 3.9 mg/L (≈ 7.97 µM)
MIC90 (Enterococcus faecalis [9]): 3.9 mg/L (≈ 7.97 µM)
MIC90 (Listeria monocytogenes): 7.8 mg/L (≈ 15.9 µM)
MIC90 (Pseudomonas aeruginosa): 7.8 mg/L (≈ 15.9 µM)
inhibition [11]: Dose-dependent effect
SMILES: CN(C)CCCN1CCN(c2nc3c(cc2F)c(=O)c(C(=O)O)cn3-c2ccc(F)cc2F)CC1
selectivity ratio [1]: 54
selectivity ratio [2]: 54
fold change (FC) (Salmonella typhimurium [3]): 0
fold change (FC) (Salmonella typhimurium [4]): 0
Activity (Staphylococcus aureus [10]): Active
IC50 (NIH3T3): 440 mg/L (≈ 899 µM)
selectivity ratio [12]: 54
fold change (FC) (Salmonella typhimurium [13]): 0.11
fold change (FC) (Salmonella typhimurium [14]): 0
fold change (FC) (Salmonella typhimurium [15]): 0
fold change (FC) (Salmonella typhimurium [16]): 0
fold change (FC) (Salmonella typhimurium [17]): 0
fold change (FC) (Salmonella typhimurium [18]): 0
fold change (FC) (Salmonella typhimurium [19]): 0
fold change (FC) (Salmonella typhimurium [20]): 0
fold change (FC) (Salmonella typhimurium [21]): 0
fold change (FC) (Salmonella typhimurium [22]): 0
fold change (FC) (Salmonella typhimurium [23]): 0
fold change (FC) (Salmonella typhimurium [24]): 0
fold change (FC) (Salmonella typhimurium [25]): 0
fold change (FC) (Salmonella typhimurium [26]): 0
fold change (FC) (Salmonella typhimurium [27]): 0
fold change (FC) (Salmonella typhimurium [28]): 0
fold change (FC) (Salmonella typhimurium [29]): 0
fold change (FC) (Salmonella typhimurium [30]): 0
fold change (FC) (Salmonella typhimurium [31]): 0
fold change (FC) (Salmonella typhimurium [32]): 0
fold change (FC) (Salmonella typhimurium [33]): 0
fold change (FC) (Salmonella typhimurium [34]): 0
